pIC50: −log10 of the molar value. ≈ marks a conversion by molar mass, not a printed value. Calls of active or inactive are those of the source. No cut-off for these calls is given here.
Columns and labels:
Enterococcus sp. = test: Antibacterial activity against Enterococcus sp. J 14365/08 at 500 micromol/L after 24 to 48 hrs by broth microdilution method; type: functional, organism-based
Method in brief: (§1)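 Broth microdilution in Mueller–Hinton broth, compounds dissolved in DMSO, tested over a dilution series from 500 downward. MIC taken as ≥95% growth reduction (IC95) versus drug-free control. Benzylpenicillin comparator. Readings at 24 and 48 h.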

Lichtheimia corymbifera [1] = test: Antifungal activity against Absidia corymbifera 272 after 24 hrs by broth microdilution method; type: functional; conditions: Lichtheimia corymbifera, 272, 24 h
Method in brief: (§2)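 Broth microdilution in RPMI 1640 with glutamine, fluconazole as reference. For yeasts, MIC is ≥80% growth reduction (IC80) versus control. For filamentous fungi, the value is expressed as IC50. Readings at 24 and 48 h.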

Aspergillus fumigatus [2] = test: Antifungal activity against Aspergillus fumigatus 231 after 24 hrs by broth microdilution method; type: functional; conditions: Aspergillus fumigatus, 231, 24 h; method in brief: as §2
Mycobacterium kansasii [3] = test: Antimycobacterial activity against Mycobacterium kansasii 6509/96 after 14 days; type: functional; conditions: 6509/96, 336 h
Method in brief: (§3)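 Micromethod MIC in Šula's semisynthetic medium at 37 °C. Compounds added in DMSO at 1000 down to 0.032 µmol/L. Isoniazid standard in sterile water at 0.5–250 µmol/L. Inocula: H37Rv 10^3, M. avium 10^5, M. kansasii 10^4. Read at 14 and 21 d, plus 7 d for M. kansasii.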

Nakaseomyces glabratus = test: Antifungal activity against Candida glabrata 20/I at 500 micromol/L after 24 to 48 hrs by broth microdilution method; type: functional, organism-based; method in brief: as §2
[4] = tested on: Staphylococcus epidermidis; test: Antibacterial activity against Staphylococcus epidermidis H 6966/08 after 24 hrs by broth microdilution method; type: functional; conditions: H 6966/08, 24 h; method in brief: as §1
Aspergillus fumigatus [5] = test: Antifungal activity against Aspergillus fumigatus 231 after 48 hrs by broth microdilution method; type: functional; conditions: Aspergillus fumigatus, 231, 48 h; method in brief: as §2
Mycobacterium avium [6] = test: Antimycobacterial activity against isoniazid, rifampicin, ethambutol and ofloxacin-resistant Mycobacterium avium My 330/88 after 14 days; type: functional; conditions: My 330/88, 336 h; method in brief: as §3
[7] = tested on: Trichophyton mentagrophytes; test: Antifungal activity against Trichophyton mentagrophytes 445 after 120 hrs by broth microdilution method; type: functional; conditions: Trichophyton mentagrophytes, 445, 120 h
Method in brief: (§4)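 Filamentous dermatophyte tested by broth microdilution in RPMI 1640 with glutamine, fluconazole as reference. Value expressed as IC50 relative to growth control. Read at 72 and 120 h.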

[8] = tested on: Staphylococcus epidermidis; test: Antibacterial activity against Staphylococcus epidermidis H 6966/08 after 48 hrs by broth microdilution method; type: functional; conditions: H 6966/08, 48 h; method in brief: as §1
Klebsiella pneumoniae [9] = test: Antibacterial activity against ESBL-positive Klebsiella pneumoniae J 14368/08 at 500 micromol/L after 24 to 48 hrs by broth microdilution method; type: functional, organism-based; method in brief: as §1
Mycobacterium kansasii [10] = test: Antimycobacterial activity against Mycobacterium kansasii My 235/80 after 7 days; type: functional; conditions: My 235/80, 168 h; method in brief: as §3
Pichia kudriavzevii [11] = test: Antifungal activity against Candida krusei E28 after 48 hrs by broth microdilution method; type: functional; conditions: E28, 48 h; method in brief: as §2
Candida albicans [12] = test: Antifungal activity against Candida albicans ATCC 44859 after 24 hrs by broth microdilution method; type: functional; conditions: ATCC 44859, 24 h; method in brief: as §2
Staphylococcus aureus [13] = test: Antibacterial activity against methicillin-resistant Staphylococcus aureus H 5996/08 after 24 hrs by broth microdilution method; type: functional; conditions: H 5996/08, 24 h; method in brief: as §1
[14] = tested on: Mycobacterium tuberculosis; test: Antimycobacterial activity against Mycobacterium tuberculosis H37Rv My 331/88 after 14 days; type: functional; conditions: H37Rv My 331/88, 336 h; method in brief: as §3
Staphylococcus aureus [15] = test: Antibacterial activity against Staphylococcus aureus CCM 4516/08 after 24 hrs by broth microdilution method; type: functional; conditions: CCM 4516/08, 24 h; method in brief: as §1
[16] = tested on: Trichophyton mentagrophytes; test: Antifungal activity against Trichophyton mentagrophytes 445 after 72 hrs by broth microdilution method; type: functional; conditions: Trichophyton mentagrophytes, 445, 72 h; method in brief: as §4
Mycobacterium kansasii [17] = test: Antimycobacterial activity against Mycobacterium kansasii My 235/80 after 14 days; type: functional; conditions: My 235/80, 336 h; method in brief: as §3
Candida albicans [18] = test: Antifungal activity against Candida albicans ATCC 44859 after 48 hrs by broth microdilution method; type: functional; conditions: ATCC 44859, 48 h; method in brief: as §2
Pichia kudriavzevii [19] = test: Antifungal activity against Candida krusei E28 after 24 hrs by broth microdilution method; type: functional; conditions: E28, 24 h; method in brief: as §2
[20] = tested on: Mycobacterium tuberculosis; test: Antimycobacterial activity against Mycobacterium tuberculosis H37Rv My 331/88 after 21 days; type: functional; conditions: H37Rv My 331/88, 504 h; method in brief: as §3
Mycobacterium kansasii [21] = test: Antimycobacterial activity against Mycobacterium kansasii My 235/80 after 21 days; type: functional; conditions: My 235/80, 504 h; method in brief: as §3
Escherichia coli = test: Antibacterial activity against Escherichia coli CCM 4517 at 500 micromol/L after 24 to 48 hrs by broth microdilution method; type: functional, organism-based; method in brief: as §1
Trichosporon asahii [22] = test: Antifungal activity against Trichosporon asahii 1188 after 48 hrs by broth microdilution method; type: functional; conditions: Trichosporon asahii, 1188, 48 h; method in brief: as §2
HepG2 = test: Cytotoxicity against human HepG2 cells after 24 hrs by CellTiter assay; type: cell-based; conditions: HepG2, 24 h
Method in brief: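 HepG2 cells (passage 27–33) in MEM with 10% FBS, L-glutamine and NEAA, seeded at 1×10^4 per well. Treated next day with compounds at 0.1–100 µM (or 0.1–25 µmol/L), triplicates, <1% DMSO, for 24 h at 37 °C, 5% CO2. MTS reagent added for 2 h, absorbance read at 490 nm. IC50 taken against untreated (100%) and 10% DMSO (0%) controls.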

Mycobacterium kansasii [23] = test: Antimycobacterial activity against Mycobacterium kansasii 6509/96 after 7 days; type: functional; conditions: 6509/96, 168 h; method in brief: as §3
Mycobacterium kansasii [24] = test: Antimycobacterial activity against Mycobacterium kansasii 6509/96 after 21 days; type: functional; conditions: 6509/96, 504 h; method in brief: as §3
Klebsiella pneumoniae [25] = test: Antibacterial activity against Klebsiella pneumoniae D 11750/08 at 500 micromol/L after 24 to 48 hrs by broth microdilution method; type: functional, organism-based; method in brief: as §1
Staphylococcus aureus [26] = test: Antibacterial activity against methicillin-resistant Staphylococcus aureus H 5996/08 after 48 hrs by broth microdilution method; type: functional; conditions: H 5996/08, 48 h; method in brief: as §1
Staphylococcus aureus [27] = test: Antibacterial activity against Staphylococcus aureus CCM 4516/08 after 48 hrs by broth microdilution method; type: functional; conditions: CCM 4516/08, 48 h; method in brief: as §1
Trichosporon asahii [28] = test: Antifungal activity against Trichosporon asahii 1188 after 24 hrs by broth microdilution method; type: functional; conditions: Trichosporon asahii, 1188, 24 h; method in brief: as §2
Candida tropicalis = test: Antifungal activity against Candida tropicalis 156 at 500 micromol/L after 24 to 48 hrs by broth microdilution method; type: functional, organism-based; method in brief: as §2
Mycobacterium avium [29] = test: Antimycobacterial activity against isoniazid, rifampicin, ethambutol and ofloxacin-resistant Mycobacterium avium My 330/88 after 21 days; type: functional; conditions: My 330/88, 504 h; method in brief: as §3
Lichtheimia corymbifera [30] = test: Antifungal activity against Absidia corymbifera 272 after 48 hrs by broth microdilution method; type: functional; conditions: Lichtheimia corymbifera, 272, 48 h; method in brief: as §2
Pseudomonas aeruginosa = test: Antibacterial activity against Pseudomonas aeruginosa CCM 1961 at 500 micromol/L after 24 to 48 hrs by broth microdilution method; type: functional, organism-based; method in brief: as §1

| Structure (SMILES) | Activity (Enterococcus sp.) | MIC50 (Lichtheimia corymbifera [1]) [µM] | MIC50 (Aspergillus fumigatus [2]) [µM] | MIC (Mycobacterium kansasii [3]) [µM] | Activity (Nakaseomyces glabratus) | MIC95 [4] [µM] | MIC50 (Aspergillus fumigatus [5]) [µM] | MIC (Mycobacterium avium [6]) [µM] | MIC50 [7] [µM] | MIC95 [8] [µM] | Activity (Klebsiella pneumoniae [9]) | MIC (Mycobacterium kansasii [10]) [µM] | MIC80 (Pichia kudriavzevii [11]) [µM] | MIC80 (Candida albicans [12]) [µM] | MIC95 (Staphylococcus aureus [13]) [µM] | MIC [14] [µM] | MIC95 (Staphylococcus aureus [15]) [µM] | MIC50 [16] [µM] | MIC (Mycobacterium kansasii [17]) [µM] | MIC80 (Candida albicans [18]) [µM] | also measured |
| --- | --- | --- | --- | --- | --- | --- | --- | --- | --- | --- | --- | --- | --- | --- | --- | --- | --- | --- | --- | --- | --- |
| CCOP(=O)(OCC)Oc1cc(Cl)ccc1C(=O)Nc1ccc(Cl)cc1 | inactive | > 500 | > 500 | 8 (≈ 3.35 µg/mL) | inactive | 250 (≈ 105 µg/mL) | > 500 | 8 (≈ 3.35 µg/mL) | 500 (≈ 209 µg/mL) | 500 (≈ 209 µg/mL) | inactive | 4 (≈ 1.67 µg/mL) | > 500 | > 500 | 500 (≈ 209 µg/mL) | 4 (≈ 1.67 µg/mL) | 125 (≈ 52.3 µg/mL) | 500 (≈ 209 µg/mL) | 4 (≈ 1.67 µg/mL) | > 500 | MIC80 (Pichia kudriavzevii [19]): > 500 µM; MIC [20]: 4 µM (≈ 1.67 µg/mL); MIC (Mycobacterium kansasii [21]): 8 µM (≈ 3.35 µg/mL); Activity (Escherichia coli): inactive; MIC80 (Trichosporon asahii [22]): > 500 µM; pIC50 (HepG2): 5.25; MIC (Mycobacterium kansasii [23]): 4 µM (≈ 1.67 µg/mL); MIC (Mycobacterium kansasii [24]): 8 µM (≈ 3.35 µg/mL); Activity (Klebsiella pneumoniae [25]): inactive; MIC95 (Staphylococcus aureus [26]): > 500 µM; MIC95 (Staphylococcus aureus [27]): 250 µM (≈ 105 µg/mL); MIC80 (Trichosporon asahii [28]): > 500 µM; Activity (Candida tropicalis): inactive; MIC (Mycobacterium avium [29]): 8 µM (≈ 3.35 µg/mL); MIC50 (Lichtheimia corymbifera [30]): > 500 µM; Activity (Pseudomonas aeruginosa): inactive |
| CCOP(=O)(OCC)Oc1ccc(Br)cc1C(=O)Nc1ccc(C(F)(F)F)cc1 | inactive | > 500 | > 500 | 2 (≈ 0.992 µg/mL) | inactive | 7.81 (≈ 3.88 µg/mL) | > 500 | 8 (≈ 3.97 µg/mL) | 250 (≈ 124 µg/mL) | 15.6 (≈ 7.75 µg/mL) | inactive | 1 (≈ 0.496 µg/mL) | > 500 | > 500 | 15.6 (≈ 7.75 µg/mL) | 1 (≈ 0.496 µg/mL) | 15.6 (≈ 7.75 µg/mL) | 250 (≈ 124 µg/mL) | 2 (≈ 0.992 µg/mL) | > 500 | MIC80 (Pichia kudriavzevii [19]): > 500 µM; MIC [20]: 1 µM (≈ 0.496 µg/mL); MIC (Mycobacterium kansasii [21]): 2 µM (≈ 0.992 µg/mL); Activity (Escherichia coli): inactive; MIC80 (Trichosporon asahii [22]): > 500 µM; pIC50 (HepG2): 5.74; MIC (Mycobacterium kansasii [23]): 2 µM (≈ 0.992 µg/mL); MIC (Mycobacterium kansasii [24]): 2 µM (≈ 0.992 µg/mL); Activity (Klebsiella pneumoniae [25]): inactive; MIC95 (Staphylococcus aureus [26]): 15.6 µM (≈ 7.75 µg/mL); MIC95 (Staphylococcus aureus [27]): 31.2 µM (≈ 15.5 µg/mL); MIC80 (Trichosporon asahii [28]): > 500 µM; Activity (Candida tropicalis): inactive; MIC (Mycobacterium avium [29]): 8 µM (≈ 3.97 µg/mL); MIC50 (Lichtheimia corymbifera [30]): > 500 µM; Activity (Pseudomonas aeruginosa): inactive |
| CCOP(=O)(OCC)Oc1ccc(Br)cc1C(=O)Nc1ccc(Cl)cc1 | inactive | > 500 | > 500 | 4 (≈ 1.85 µg/mL) | inactive | 500 (≈ 231 µg/mL) | > 500 | 8 (≈ 3.7 µg/mL) | > 500 | > 500 | inactive | 4 (≈ 1.85 µg/mL) | > 500 | > 500 | 500 (≈ 231 µg/mL) | 2 (≈ 0.925 µg/mL) | 500 (≈ 231 µg/mL) | > 500 | 4 (≈ 1.85 µg/mL) | > 500 | MIC80 (Pichia kudriavzevii [19]): > 500 µM; MIC [20]: 4 µM (≈ 1.85 µg/mL); MIC (Mycobacterium kansasii [21]): 8 µM (≈ 3.7 µg/mL); Activity (Escherichia coli): inactive; MIC80 (Trichosporon asahii [22]): > 500 µM; pIC50 (HepG2): 5.17; MIC (Mycobacterium kansasii [23]): 4 µM (≈ 1.85 µg/mL); MIC (Mycobacterium kansasii [24]): 4 µM (≈ 1.85 µg/mL); Activity (Klebsiella pneumoniae [25]): inactive; MIC95 (Staphylococcus aureus [26]): > 500 µM; MIC95 (Staphylococcus aureus [27]): > 500 µM; MIC80 (Trichosporon asahii [28]): > 500 µM; Activity (Candida tropicalis): inactive; MIC (Mycobacterium avium [29]): 8 µM (≈ 3.7 µg/mL); MIC50 (Lichtheimia corymbifera [30]): > 500 µM; Activity (Pseudomonas aeruginosa): inactive |
